Source: ChEMBL document CHEMBL3102812 (J Med Chem, 2013)
pIC50: −log10 of the molar value. Activity calls are given as the source filed them. The rule behind the calls is not given here.

Test system: Mus musculus
Experiment: Toxicity in Swiss mouse at 20 mg/kg, po
Settings: in vivo

Which Activity does the source give for Cc1cc(C(=O)NC2CCN(C(c3ccc(C#N)cc3)c3cccnc3)CC2)n(C)n1 (stereo not given) here?
Its Activity is “Non-toxic”.

For N#Cc1ccc(C(O)(c2ccc(C(F)(F)F)cc2)c2cccnc2)c(F)c1 (stereo not given), which Activity is on record?
The Activity was “Non-toxic”.

With CC[C@@H]([C@H](C)O)n1ncn(-c2ccc(N3CCN(c4ccc(OC[C@@H]5CO[C@@](Cn6cncn6)(c6ccc(F)cc6F)C5)cc4)CC3)cc2)c1=O [POSACONAZOLE] as the compound, how does the Activity read?
The Activity was “Non-toxic”.

How did the Activity turn out when Fc1cc(Cl)ccc1C(NC1CCN(c2ccc(C(F)(F)F)cc2)CC1)c1cccnc1 (stereo not given) was run?
The Activity was “Non-toxic”.

Test system: Trypanosoma cruzi
Experiment: Antitrypanosomal activity against Trypanosoma cruzi Tulahuen 6 infected in Swiss mouse at 20 mg/kg, po qd administered on day 8 post-infection for 20 days followed by 10 days non-treatment period followed by three cycles of immunosuppression measured on day 58 post-infection by PCR analysis
Assay type: functional, organism-based
Design: dose 20 mg/kg
Settings: not given

With CC[C@@H]([C@H](C)O)n1ncn(-c2ccc(N3CCN(c4ccc(OC[C@@H]5CO[C@@](Cn6cncn6)(c6ccc(F)cc6F)C5)cc4)CC3)cc2)c1=O [POSACONAZOLE] as the compound, how does the Activity read?
Its Activity is “Active”.

Test system: Trypanosoma cruzi
Experiment: Antitrypanosomal activity against Trypanosoma cruzi Tulahuen 6 infected in Swiss mouse assessed as mouse survival at 10 mg/kg, po qd administered on day 8 post-infection for 20 days measured on day 28 post-infection by microscopic analysis
Assay type: functional, organism-based
Design: dose 10 mg/kg
Settings: not given
Summary of the method: (§1)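 Outbred female Swiss mice (~8 weeks) infected with mouse-passaged Tulahuen TcVI trypomastigotes; oral dosing once daily for 20 days from day 8 post-infection, suspension in 0.5% HPMC, 0.4% Tween 80, 0.5% benzyl alcohol, 5% DMSO in water; blood parasitemia by microscopy (LOD 20 000 parasites/mL); mice with recurring parasitemia euthanized; survival counted per starting group; 10-day untreated period days 28–37.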

Which Activity does the source give for CC[C@@H]([C@H](C)O)n1ncn(-c2ccc(N3CCN(c4ccc(OC[C@@H]5CO[C@@](Cn6cncn6)(c6ccc(F)cc6F)C5)cc4)CC3)cc2)c1=O [POSACONAZOLE] here?
Its Activity is “Active”.

Test system: Trypanosoma cruzi
Experiment: Antitrypanosomal activity against Trypanosoma cruzi Tulahuen 6 infected in Swiss mouse assessed as mouse survival at 20 mg/kg, po qd administered on day 8 post-infection measured on same day by microscopic analysis
Assay type: functional, organism-based
Design: dose 20 mg/kg
Settings: not given

How did the Activity turn out when CC[C@@H]([C@H](C)O)n1ncn(-c2ccc(N3CCN(c4ccc(OC[C@@H]5CO[C@@](Cn6cncn6)(c6ccc(F)cc6F)C5)cc4)CC3)cc2)c1=O [POSACONAZOLE] was run?
The Activity was “Active”.

Test system: Trypanosoma cruzi
Experiment: Antitrypanosomal activity against Trypanosoma cruzi Tulahuen 6 infected in Swiss mouse assessed as reduction in blood parasitemia at 20 mg/kg, po qd administered on day 8 post-infection for 10 days by microscopic analysis
Assay type: functional, organism-based
Design: dose 20 mg/kg
Settings: not given
Summary of the method: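 Infected Swiss mice dosed orally at 20 mg/kg once daily for up to 10 days starting day 8 pi; blood parasitemia followed by microscopy throughout dosing, scored as cleared or not during the dosing period.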

How did the Activity turn out when Cc1cc(C(=O)NC2CCN(C(c3ccc(C#N)cc3)c3cccnc3)CC2)n(C)n1 (stereo not given) was run?
The Activity was “inactive”.

For N#Cc1ccc(C(O)(c2ccc(C(F)(F)F)cc2)c2cccnc2)c(F)c1 (stereo not given), which Activity is on record?
The Activity was “Active”.

CC[C@@H]([C@H](C)O)n1ncn(-c2ccc(N3CCN(c4ccc(OC[C@@H]5CO[C@@](Cn6cncn6)(c6ccc(F)cc6F)C5)cc4)CC3)cc2)c1=O [POSACONAZOLE] was tested. Which Activity did it give?
Its Activity is “Active”.

For Fc1cc(Cl)ccc1C(NC1CCN(c2ccc(C(F)(F)F)cc2)CC1)c1cccnc1 (stereo not given), which Activity is on record?
Its Activity is “Active”.

Test system: Trypanosoma cruzi
Experiment: Antitrypanosomal activity against Trypanosoma cruzi Tulahuen 6 amastigotes infected in rat L6 cells after 96 hrs by colorimetric method
Assay type: functional, organism-based
Settings: Tulahuen 6, L6, 96 h

With Cc1cc(C(=O)NC2CCN(C(c3ccc(C#N)cc3)c3cccnc3)CC2)n(C)n1 (stereo not given) as the compound, how does the pIC50 read?
The pIC50 was 7.33.

CC[C@@H]([C@H](C)O)n1ncn(-c2ccc(N3CCN(c4ccc(OC[C@@H]5CO[C@@](Cn6cncn6)(c6ccc(F)cc6F)C5)cc4)CC3)cc2)c1=O [POSACONAZOLE] was tested. Which pIC50 did it give?
The pIC50 was 9.00.

How did the pIC50 turn out when Fc1cc(Cl)ccc1C(NC1CCN(c2ccc(C(F)(F)F)cc2)CC1)c1cccnc1 (stereo not given) was run?
Its pIC50 is 7.96.

Test system: Trypanosoma cruzi
Experiment: Antitrypanosomal activity against Trypanosoma cruzi Tulahuen 6 infected in Swiss mouse assessed as mouse survival at 20 mg/kg, po qd administered on day 8 post-infection for 20 days followed by 10 days non-treatment measured on day 37 post-infection by microscopic analysis
Assay type: functional, organism-based
Design: dose 20 mg/kg
Settings: not given
Summary of the method: as §1

CC[C@@H]([C@H](C)O)n1ncn(-c2ccc(N3CCN(c4ccc(OC[C@@H]5CO[C@@](Cn6cncn6)(c6ccc(F)cc6F)C5)cc4)CC3)cc2)c1=O [POSACONAZOLE] was tested. Which Activity did it give?
The Activity was “Active”.
